Assay [1] concerns the target Tyrosine-protein kinase Fer (Homo sapiens) (UniProt P16591). Kind of assay: Competitive binding affinity to FER (unknown origin) at 10 uM in presence of ATP relative to control. In outline:
(§1)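 In vitro ATP-site competition binding assay, part of profiling against a diverse panel of 128 kinases. Each compound was tested at a single concentration of 10 µM. Kinome selectivity was summarized as S15 selectivity scores.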

The target of assay [2] is T1, Ephrin type-B receptor 4 (Homo sapiens) (UniProt P54760).
T1 sequence (whole entry): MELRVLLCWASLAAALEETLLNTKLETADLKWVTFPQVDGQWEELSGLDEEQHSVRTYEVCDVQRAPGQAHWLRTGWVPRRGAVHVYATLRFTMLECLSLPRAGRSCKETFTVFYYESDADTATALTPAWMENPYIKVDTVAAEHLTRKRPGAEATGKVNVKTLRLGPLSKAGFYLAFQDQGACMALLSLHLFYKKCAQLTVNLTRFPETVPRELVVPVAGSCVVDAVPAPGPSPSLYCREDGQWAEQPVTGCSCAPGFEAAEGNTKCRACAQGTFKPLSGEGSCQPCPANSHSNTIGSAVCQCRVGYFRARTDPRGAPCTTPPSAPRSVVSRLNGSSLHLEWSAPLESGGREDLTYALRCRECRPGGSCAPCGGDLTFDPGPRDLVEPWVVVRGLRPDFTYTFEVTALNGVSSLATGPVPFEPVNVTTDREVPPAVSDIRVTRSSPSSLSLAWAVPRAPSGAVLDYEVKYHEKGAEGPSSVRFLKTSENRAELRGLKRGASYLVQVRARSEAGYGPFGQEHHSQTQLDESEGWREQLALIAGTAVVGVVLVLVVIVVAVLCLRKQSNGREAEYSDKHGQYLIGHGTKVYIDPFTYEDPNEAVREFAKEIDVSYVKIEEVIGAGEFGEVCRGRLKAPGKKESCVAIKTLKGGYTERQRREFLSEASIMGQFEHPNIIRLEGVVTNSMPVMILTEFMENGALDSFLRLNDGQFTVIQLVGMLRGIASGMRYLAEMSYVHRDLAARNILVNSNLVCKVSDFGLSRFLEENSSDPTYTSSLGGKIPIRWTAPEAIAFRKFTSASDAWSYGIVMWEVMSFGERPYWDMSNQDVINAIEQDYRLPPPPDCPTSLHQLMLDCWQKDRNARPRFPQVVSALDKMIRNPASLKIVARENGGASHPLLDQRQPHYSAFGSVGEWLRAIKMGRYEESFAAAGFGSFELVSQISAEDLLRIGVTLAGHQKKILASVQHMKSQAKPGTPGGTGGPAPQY
Description: Competitive binding affinity to EPHB4 (unknown origin) at 10 uM in presence of ATP relative to control. In a few lines:
as §1

Assay [3] deals with T2, Ephrin type-B receptor 1 (Homo sapiens) (UniProt P54762).
T2 sequence (whole entry): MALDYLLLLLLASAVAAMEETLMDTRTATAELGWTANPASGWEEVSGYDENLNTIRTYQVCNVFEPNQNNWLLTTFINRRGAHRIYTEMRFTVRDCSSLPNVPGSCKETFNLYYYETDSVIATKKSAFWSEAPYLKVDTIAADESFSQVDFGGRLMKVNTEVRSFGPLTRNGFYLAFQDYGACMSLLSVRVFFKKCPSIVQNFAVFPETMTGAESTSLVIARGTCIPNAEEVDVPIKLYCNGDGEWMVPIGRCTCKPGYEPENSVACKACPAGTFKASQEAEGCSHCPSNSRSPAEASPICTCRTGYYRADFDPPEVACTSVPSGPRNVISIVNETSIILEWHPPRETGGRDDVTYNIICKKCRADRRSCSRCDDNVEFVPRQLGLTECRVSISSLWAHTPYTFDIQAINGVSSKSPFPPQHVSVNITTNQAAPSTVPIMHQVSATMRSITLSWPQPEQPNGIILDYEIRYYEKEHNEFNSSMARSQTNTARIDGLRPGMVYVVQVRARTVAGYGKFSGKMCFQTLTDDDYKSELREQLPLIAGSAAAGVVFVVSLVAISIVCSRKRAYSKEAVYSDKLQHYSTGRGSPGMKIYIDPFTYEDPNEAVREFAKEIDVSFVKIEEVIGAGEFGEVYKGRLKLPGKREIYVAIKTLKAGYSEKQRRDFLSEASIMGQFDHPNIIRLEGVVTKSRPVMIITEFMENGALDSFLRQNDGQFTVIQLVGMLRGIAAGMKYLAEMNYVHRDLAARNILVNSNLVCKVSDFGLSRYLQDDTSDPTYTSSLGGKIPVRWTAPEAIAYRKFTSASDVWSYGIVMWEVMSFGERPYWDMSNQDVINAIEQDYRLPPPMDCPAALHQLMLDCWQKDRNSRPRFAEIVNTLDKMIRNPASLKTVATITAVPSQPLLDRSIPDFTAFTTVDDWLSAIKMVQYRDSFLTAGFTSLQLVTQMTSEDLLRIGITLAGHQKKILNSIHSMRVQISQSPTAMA
Description: Competitive binding affinity to EPHB1 (unknown origin) at 10 uM in presence of ATP relative to control. In a few lines:
as §1

In assay [4] the target is T3, Cytoplasmic tyrosine-protein kinase BMX (Homo sapiens) (UniProt P51813).
T3 sequence (whole entry): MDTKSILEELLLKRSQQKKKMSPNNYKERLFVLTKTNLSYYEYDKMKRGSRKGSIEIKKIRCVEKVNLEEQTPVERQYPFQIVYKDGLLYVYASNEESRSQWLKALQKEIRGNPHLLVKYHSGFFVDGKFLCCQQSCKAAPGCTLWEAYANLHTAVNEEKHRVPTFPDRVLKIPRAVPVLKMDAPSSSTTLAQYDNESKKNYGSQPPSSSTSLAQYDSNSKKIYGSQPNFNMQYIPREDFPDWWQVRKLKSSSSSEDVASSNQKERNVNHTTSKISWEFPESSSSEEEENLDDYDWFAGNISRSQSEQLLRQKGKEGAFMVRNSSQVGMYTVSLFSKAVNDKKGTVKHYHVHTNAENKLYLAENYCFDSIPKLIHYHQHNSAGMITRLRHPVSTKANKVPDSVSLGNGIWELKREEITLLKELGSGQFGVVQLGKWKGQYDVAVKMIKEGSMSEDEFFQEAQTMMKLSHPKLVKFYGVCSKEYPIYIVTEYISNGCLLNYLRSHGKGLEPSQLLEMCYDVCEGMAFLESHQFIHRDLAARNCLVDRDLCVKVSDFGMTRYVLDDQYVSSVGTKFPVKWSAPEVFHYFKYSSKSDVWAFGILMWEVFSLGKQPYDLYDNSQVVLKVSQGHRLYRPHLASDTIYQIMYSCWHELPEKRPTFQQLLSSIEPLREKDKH
Kind of assay: Competitive binding affinity to BMX (unknown origin) at 10 uM in presence of ATP relative to control.

For assay [5], the target named is Mitogen-activated protein kinase 10 (Homo sapiens, UniProt P53779). Description: Competitive binding affinity to JNK3 (unknown origin) at 10 uM in presence of ATP relative to control. In outline: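 In vitro ATP-site competition binding assay across a diverse panel of 128 kinases, with each compound tested at a single concentration. Kinase binding is expressed relative to control.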
Chain of Mitogen-activated protein kinase 10 (P53779 whole entry): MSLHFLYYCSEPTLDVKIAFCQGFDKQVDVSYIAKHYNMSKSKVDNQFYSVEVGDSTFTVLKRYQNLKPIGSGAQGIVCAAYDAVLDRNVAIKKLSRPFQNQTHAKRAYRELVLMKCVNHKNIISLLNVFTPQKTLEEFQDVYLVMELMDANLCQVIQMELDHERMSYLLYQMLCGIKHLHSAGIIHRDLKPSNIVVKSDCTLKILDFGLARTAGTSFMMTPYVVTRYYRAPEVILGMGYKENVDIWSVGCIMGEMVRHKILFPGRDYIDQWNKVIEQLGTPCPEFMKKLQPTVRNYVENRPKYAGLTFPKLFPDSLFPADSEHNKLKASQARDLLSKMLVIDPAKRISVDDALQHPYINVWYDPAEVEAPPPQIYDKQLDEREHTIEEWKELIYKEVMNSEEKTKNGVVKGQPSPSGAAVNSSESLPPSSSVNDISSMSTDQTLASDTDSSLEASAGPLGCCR

Chain of Tyrosine-protein kinase Fer (Homo sapiens) (P16591 whole entry, looked up): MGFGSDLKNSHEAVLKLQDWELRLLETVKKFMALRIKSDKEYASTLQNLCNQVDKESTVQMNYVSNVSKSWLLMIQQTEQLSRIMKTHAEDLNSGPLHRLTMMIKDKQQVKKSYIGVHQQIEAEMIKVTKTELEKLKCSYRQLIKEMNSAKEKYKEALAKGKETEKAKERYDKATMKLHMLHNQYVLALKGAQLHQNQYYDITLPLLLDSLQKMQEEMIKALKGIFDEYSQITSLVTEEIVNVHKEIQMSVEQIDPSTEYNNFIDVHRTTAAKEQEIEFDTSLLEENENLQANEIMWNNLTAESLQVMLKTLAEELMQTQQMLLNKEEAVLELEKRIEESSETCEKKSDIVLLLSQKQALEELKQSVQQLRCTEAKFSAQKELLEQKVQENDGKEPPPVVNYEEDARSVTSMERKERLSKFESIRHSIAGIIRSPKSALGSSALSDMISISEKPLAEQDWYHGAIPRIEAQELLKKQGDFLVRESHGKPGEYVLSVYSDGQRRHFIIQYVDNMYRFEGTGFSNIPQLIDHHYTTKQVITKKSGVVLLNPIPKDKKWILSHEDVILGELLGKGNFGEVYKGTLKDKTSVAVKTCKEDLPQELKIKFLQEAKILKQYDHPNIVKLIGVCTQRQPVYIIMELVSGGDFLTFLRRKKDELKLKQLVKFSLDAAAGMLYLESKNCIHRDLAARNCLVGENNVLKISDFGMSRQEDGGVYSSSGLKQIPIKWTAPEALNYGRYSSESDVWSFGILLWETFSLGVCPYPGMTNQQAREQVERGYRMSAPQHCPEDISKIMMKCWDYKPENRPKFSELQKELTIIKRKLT

The term inhibition denotes the relative decrease from the control value, in per cent. Take `O=C([C@H]1CC[C@H](Nc2nccc(-n3nnc4ccccc43)n2)CC1)N1CCOCC1`: the inhibition in assay [1] is less than 50%; in assay [2] it was less than 50%; in assay [3], less than 50%; in assay [4], less than 50%; in assay [5], 100%.

Regarding `CS(=O)(=O)CCCOc1cccc2c1ccn2-c1ccnc(N[C@H]2CC[C@H](C(=O)N3CCC(O)CC3)CC2)n1`, the inhibition in assay [5] is greater than 85%.

Take `O[C@H]1CC[C@H](Nc2nccc(-n3ccc4ccccc43)n2)CC1`: the inhibition in assay [1] was less than 50%; in assay [2], less than 50%; in assay [3] it was less than 50%; in assay [4], less than 50%; in assay [5], 100%.

Regarding `O[C@H]1CC[C@H](Nc2nccc(-n3ncc4ccccc43)n2)CC1`, the inhibition in assay [1] is less than 50%; in assay [2], less than 50%; in assay [3] it was less than 50%; in assay [4] it was less than 50%; in assay [5], 100%.

As for `O[C@H]1CC[C@H](Nc2nccc(-c3n[nH]c4ccccc34)n2)CC1`, the inhibition in assay [1] was 97%; in assay [2] it was 100%; in assay [3] it was less than 50%; in assay [4], less than 50%; in assay [5], 100%.

Regarding `N[C@H]1CC[C@H](Nc2nccc(-n3nnc4ccccc43)n2)CC1`, the inhibition in assay [1] is less than 50%; in assay [2] it was less than 50%; in assay [3], 73%; in assay [4], less than 50%; in assay [5], 100%.

As for `O[C@H]1CC[C@H](Nc2nccc(-n3nnc4ccccc43)n2)CC1`, the inhibition in assay [1] was less than 50%; in assay [2], less than 50%; in assay [3], less than 50%; in assay [4], less than 50%; in assay [5] it was 100%.

(Values after ChEMBL document CHEMBL2424622, “Development of amino-pyrimidine inhibitors of c-Jun N-terminal kinase (JNK): kinase profiling guided optimization of a 1,2,3-benzotriazole lead” (Bioorg Med Chem Lett, 2013).)
